This is a sample that favours compounds with a hit; in the whole collection about 3.5% have one here.
RGS4 act: RGS4 potentiators or activators, primary screen, cell-based, HEK293 M3R inducible RGS4, calcium flux; 0.92% of 310,000 active; carbachol calcium flux Fluo4; active compounds read low; B-score at 10 µM;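 active means B-score of the integrated calcium signal more than 4 SD below the library mean, with starting fluorescence not abnormally high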;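 further: negative B-score means reduced calcium response which marks RGS4 activation or potentiation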
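Detection: kinetic calcium fluorescence imaging with Fluo4-AM dye, 2 µM / Material: HEK293 cells with stable M3R and inducible RGS4 / Schedule: recording 10 s baseline at 1 Hz, 100 s post-agonist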
MrgX1 ag: agonists of human MrgX1 receptor, primary screen, HEK293 cells, Fluo-4 calcium flux | Fluo-4 calcium fluorescence, agonist mode; active compounds read high | B-score at 10 µM | 0.44% of 310,000 active | AID 588627, 2011;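 active means calcium response B-score plate-corrected fluorescence ratio at least 3 library SD, with starting fluorescence B-score inside 5 SD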
Target sequence (Q96LB2 whole entry, looked up): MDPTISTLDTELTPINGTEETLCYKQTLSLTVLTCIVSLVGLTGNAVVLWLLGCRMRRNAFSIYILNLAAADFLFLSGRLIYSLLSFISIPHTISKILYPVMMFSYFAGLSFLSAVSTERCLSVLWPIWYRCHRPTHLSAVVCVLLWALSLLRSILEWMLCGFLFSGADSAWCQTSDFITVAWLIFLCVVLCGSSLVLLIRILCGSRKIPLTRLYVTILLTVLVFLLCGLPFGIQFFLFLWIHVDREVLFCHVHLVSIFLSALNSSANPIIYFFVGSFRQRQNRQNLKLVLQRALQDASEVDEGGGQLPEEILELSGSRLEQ
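Assay system: stable human MrgX1 HEK293 cell line. Quantity: 15,000 cells per well. Schedule: cells plated overnight, dye loaded 0.5 h 37 °C, 0.5 h room temperature. Detection: Fluo-4 NW calcium-flux fluorescence, kinetic read. Read-out basis: peak-minus-minimum fluorescence over baseline, converted to B scores. Control set: positive and negative control wells on each plate.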
MrgX1 antag: antagonists of human MrgX1 receptor, primary screen, HEK293 cells, Fluo-4 calcium flux; Mas-related G-protein coupled receptor member X1 (Homo sapiens), Q96LB2; BAM8-22 antagonism; active compounds read low; B-score at 10 µM; 1.3% of 310,000 active; AID 588676, 2011;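 active means calcium-response B-score plate-corrected more than 3 library SD below zero, starting fluorescence within 5 deviations, no agonist response on first addition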;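 further: peak minus trough fluorescence over baseline after final BAM8-22 challenge near maximal dose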
RGS4 inh: RGS4 inhibitors, primary screen, cell-based, HEK293 M3R inducible RGS4, calcium flux | B-score at 10 µM | 0.45% of 310,000 active | Fluo-4 calcium flux; active compounds read high; triggered by carbachol at its EC20;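 active means B-score, a plate-corrected calcium signal, over three deviations above library mean, with baseline fluorescence within five deviations of library mean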;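 further: RGS4 expression induced by doxycycline in cells with stable M3 receptor; B-score is computed from the integrated fluorescence ratio over baseline after carbachol; higher B-score means a larger calcium signal and so more RGS4 inhibition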
Target sequence (P49798 whole entry, looked up): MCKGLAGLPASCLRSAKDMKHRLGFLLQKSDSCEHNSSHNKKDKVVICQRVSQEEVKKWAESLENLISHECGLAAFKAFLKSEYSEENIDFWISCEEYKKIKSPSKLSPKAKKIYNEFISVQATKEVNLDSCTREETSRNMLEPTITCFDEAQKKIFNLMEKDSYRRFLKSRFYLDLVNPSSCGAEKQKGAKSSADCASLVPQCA
MrgX1 allo act: positive allosteric modulators of MrgX1, primary screen, HEK293 cells, Fluo-4 calcium flux; Mas-related G-protein coupled receptor member X1 (Homo sapiens), Q96LB2; FDSS; active compounds read high; B-score at 10 µM; 0.63% of 310,000 active; AID 588675, 2011;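 active means plate-corrected calcium response at least 3 library SD above typical, normal starting fluorescence, not activating the receptor alone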;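 further: compound read alongside a low EC10 to EC30 dose of BAM8-22 agonist; peak minus trough fluorescence over baseline measured at the second addition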
MrgX1 ag confirm: MrgX1 receptor agonists, duplicate retest, confirmation, HEK293 cells, Fluo-4 calcium flux; shares compounds with MrgX1 ag; 78% of 600 active; Fluo-4 calcium fluorescence, FDSS; activation, % at 10 µM;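 active means calcium signal rise, corrected for plate position, at least 3 library SD high, with starting brightness within 5 such deviations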
HEK293 Ca flux: nonspecific calcium signal in parental HEK293, confirmation, counter-screen for MrgX1 antagonist project, parental HEK293 cells, Fluo-4 calcium flux; shares compounds with MrgX1 antag; Fluo-4 calcium fluorescence, FDSS; fluorescence ratio F(max-min)/F0 at 10 µM; 2% of 4,000 active;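 active means duplicate-averaged calcium fluorescence ratio at least three times the standard deviation of buffer wells, a nonspecific response in parental cells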
HEK293 Ca counter: calcium response in parental HEK293 cells, primary screen, counter-screen for MrgX1 allosteric activator project, cell-based, Fluo-4 calcium flux, duplicate; shares compounds with MrgX1 antag; Fluo-4 fluorescence ratio; active compounds read high; fluorescence ratio F(max-min)/F0 at 10 µM; 0.4% of 4,000 active; AID 624114, 2012;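 active means calcium fluorescence ratio, averaged over duplicates, at least 3 SD of the buffer-well ratio, meaning a nonspecific response in receptor-free cells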;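 further: untransfected parental HEK293 lacking MrgX1 used as counterscreen for MrgX1 allosteric activators; fluorescence change taken during the second addition on a kinetic imager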
HEK293 Ca cntr2: calcium response in parental HEK293 cells, primary screen, counter-screen for MrgX1 agonist project, cell-based, Fluo-4 calcium flux, duplicate, agonist mode. Fluo-4 calcium fluorescence (FDSS); active compounds read high. shares compounds with MrgX1 antag. AID 624115, 2012. 8.7% of 4,000 active. fluorescence ratio F(max-min)/F0 at 10 µM;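 active means calcium fluorescence ratio at least three times the spread of buffer wells, meaning a non-specific response in parental cells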
Numbers without * were called inactive; i = inactive; . = no result given.

SMILES | RGS4 act | MrgX1 ag | MrgX1 antag | RGS4 inh | MrgX1 allo act | MrgX1 ag confirm | HEK293 Ca flux | HEK293 Ca counter | HEK293 Ca cntr2
CCCCN1C(C(=O)Nc2ncccn2)=C(O)c2ccccc2S1(=O)=O | i | i | i | i | i | . | . | . | .
COc1cc(C(=O)NC(=S)NNC(=O)[C@H]2C[C@@H]2c2ccccc2)cc(OC)c1OC | i | 96* | i | i | i | 386%* | i | i | 76*
CCOc1cc(/C=C(\C#N)C(=O)NCc2cccnc2)ccc1O | i | i | i | i | i | . | . | . | .
CCOC(=O)Nc1ccc2c(c1)N(C(=O)N(CC)CC)c1ccccc1CC2 | i | 38* | i | i | i | 161%* | i | i | 47*
CCN(CC)C1CC(=O)N(c2cccc(Cl)c2)C1=O (stereo not given) | i | i | i | i | i | . | . | . | .
Cn1c(=O)c2sc3c(c2n(CC(=O)Nc2ccccc2)c1=O)COC(C)(C)C3 | i | i | i | i | i | . | . | . | .
O=C(Nc1cnccn1)c1ccc(F)cc1Cl | i | i | i | i | i | . | . | . | .
Nc1ncnc2c1ncn2C1OC(C(=O)NC2CC2)C(O)C1O (stereo not given) | . | 30* | i | . | i | 100%* | i | i | i
COc1ccc(C(=O)NC(=S)NNC(=O)c2c(-c3ccccc3)noc2C)cc1OC | i | 81* | i | i | i | 222%* | i | i | 51*
COCCN(CCOC)C(=O)COC(=O)c1cc([N+](=O)[O-])ccc1Cl | i | i | i | i | i | . | . | . | .
Cc1ccccc1-n1c(CSC(=N)N)nc2ccccc2c1=O | i | 43* | i | i | i | 221%* | i | i | i
O=c1oc(-c2ccccc2Cl)nc2ccsc12 | i | 51* | i | i | i | 210%* | i | i | 60*
Cc1cc(N2CCOCC2)nc(NCc2ccccc2)n1 | i | 66* | i | i | i | 294%* | i | i | i
NC(=O)C1(N2CCCCC2)CCN(C(=S)Nc2ccc(F)c(Cl)c2)CC1 | i | i | i | i | i | . | . | . | .
Nc1nc2ccccc2n1CCOc1ccc(F)cc1 | i | 41* | i | i | i | 134%* | i | i | i
Cc1cc2c(c(=O)o1)C(CCC1CCCCC1)C(C#N)=C(N)O2 (stereo not given) | i | 28* | i | i | i | i | i | i | i
Cc1onc(-c2ccccc2)c1C(=O)NNC(=S)NC(=O)c1ccc(Br)cc1 | i | 86* | i | i | i | 705%* | i | i | 138*
O=C(CNCC1(N2CCOCC2)CCCCC1)Nc1ccc(Cl)cc1 | i | 74* | i | i | i | i | i | i | i
Cc1cc(C)nc(/N=C(\N)Nc2ccc(CC(=O)OC(C)C)cc2)n1 | i | 143* | i | i | i | 424%* | i | i | 90*
O=C(O)C1C(C(=O)Nc2ccc(Cl)cc2)C2C=CC1C21CC1 (stereo not given) | i | 32* | i | i | i | i | i | i | i
COc1ccc(C2CC(c3c(-c4ccccc4)c4cc(Cl)ccc4[nH]c3=O)=NN2S(C)(=O)=O)cc1 (stereo not given) | i | i | i | i | i | . | . | . | .
Cc1cc(=O)[nH]c(SCC(=O)NCCC2=CCCCC2)n1 | i | i | i | i | i | . | . | . | .
[N-]=[N+]=NC[C@H](Cc1ccccc1)N1CC[C@@H](NC(=O)OCc2ccccc2)CCC1=O | i | i | i | i | i | . | . | . | .
Cc1onc(-c2ccccc2)c1C(=O)NNC(=S)NC(=O)c1ccc(Cl)cc1Cl | i | 180* | i | i | i | 714%* | i | i | 115*
COc1cccc(CSc2ccc(S(=O)(=O)N3CCOCC3)cc2C(=O)NCC2CCCO2)c1OC (stereo not given) | i | i | i | i | i | . | . | . | .
SMILES | RGS4 act | MrgX1 ag | MrgX1 antag | RGS4 inh | MrgX1 allo act | MrgX1 ag confirm | HEK293 Ca flux | HEK293 Ca counter | HEK293 Ca cntr2
COC(=O)c1cccc(-c2ccc(C(c3c(C)[nH][nH]c3=O)c3c(C)[nH][nH]c3=O)o2)c1 | i | 43* | i | i | i | 192%* | i | i | 46*
CCC(C)(C)NC(=O)C(c1ccc(F)cc1)N(Cc1cccc(OC)c1)C(=O)c1cnccn1 (stereo not given) | i | i | i | i | i | . | . | . | .
CC(C)N1CCc2c(sc(NC(=O)c3ccc(C(=O)c4ccccc4)cc3)c2C(N)=O)C1 | i | 36* | i | i | i | i | i | i | i
COc1ccccc1C(=O)NNC(=S)NC(=O)c1cc(OC)c(OC)c(OC)c1 | i | 101* | i | i | i | 453%* | i | i | 93*
COc1ccc(C2C=C(c3ccccc3)Nc3nnnn32)cc1 (stereo not given) | i | 33* | i | i | i | i | i | i | i
CCc1nc(N)nc(N)c1-c1ccc(Cl)cc1 | i | 28* | i | i | i | i | i | i | i
CCOc1ccc(C(=O)NCC(=O)NCC2CCCCC2)cc1OCC | i | i | i | i | i | . | . | . | .
C#CCOCCOCCOCCNc1nc(N2CCN(C(=O)CCCCCCCCCCNC(=O)[C@@H](CCC(=O)O)n3cc(CCCCCN)nn3)CC2)nc(N2CCN(C(=O)CCCCCCCCCCNC(=O)[C@H]([C@@H](C)CC)n3cc(CCCCCN)nn3)CC2)n1 | . | i | i | . | i | . | . | . | .
CCNc1nc(SCc2ccccc2)nc(N2CCOCC2)n1 | . | i | i | . | i | . | . | . | .
CCc1[nH]nc2c1C(c1ccc(Br)s1)C(C#N)=C(N)O2 (stereo not given) | . | 48* | i | . | i | 146%* | i | i | i
